The record followed here is ChEMBL document CHEMBL4270523, “A comparative study of non-native N-acyl l-homoserine lactone analogs in two Pseudomonas aeruginosa quorum sensing receptors that share a common native ligand yet inversely regulate virulence” (Bioorg Med Chem, 2018).

Assay [1] has as its target T1, Transcriptional activator protein LasR (Pseudomonas aeruginosa (strain ATCC 15692 / PAO1 / 1C / PRS 101 / LMG12228)) (UniProt P25084).
T1 sequence (whole entry): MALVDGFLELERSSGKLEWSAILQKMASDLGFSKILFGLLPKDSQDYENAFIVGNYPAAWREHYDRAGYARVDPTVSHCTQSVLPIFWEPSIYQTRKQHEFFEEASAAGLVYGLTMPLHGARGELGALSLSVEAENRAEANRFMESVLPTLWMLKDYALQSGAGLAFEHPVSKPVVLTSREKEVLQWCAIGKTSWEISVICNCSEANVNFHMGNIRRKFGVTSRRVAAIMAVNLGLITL
Kind of assay: Agonist activity at Pseudomonas aeruginosa LasR expressed in Escherichia coli JLD271 harboring LasR expression plasmid pJN105L and lasI-lacZ transcriptional fusion reporter pSC11-L measured after 35 mins by Miller-type beta-galactosidase reporter gene assay relative to OdDHL. The essentials: (§1)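 E. coli JLD271 (ΔsdiA) reporter cells grown in LB at 37 °C. Miller-type β-galactosidase assay with CPRG or ONPG substrate; growth read as OD600. Compounds tested from 1 pM to 100 μM. Activity is expressed relative to 100 μM OdDHL. EC50 taken from dose–response curves. Run in triplicate, n ≥ 3 trials; 95% CIs from SEM. Maximum activation has error ±10%.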
On the technique in general: Reporter assays use an easily measured gene product as a stand-in for the process of interest.

The target of assay [2] is T2, Transcriptional activator protein LasR (Pseudomonas aeruginosa (strain ATCC 15692 / PAO1 / 1C / PRS 101 / LMG12228), UniProt P25084).
T2 sequence (P25084 whole entry): T1 sequence (whole entry)
Put plainly: Agonist activity at Pseudomonas aeruginosa LasR expressed in Escherichia coli JLD271 harboring LasR expression plasmid pJN105L and lasI-lacZ transcriptional fusion reporter pSC11-L measured after 35 mins by Miller-type beta-galactosidase reporter gene assay. The essentials: (§2)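 E. coli JLD271 (ΔsdiA) reporter cells grown in LB at 37 °C. Miller-type β-galactosidase assay with CPRG or ONPG substrate; growth read as OD600. Compounds tested from 1 pM to 100 μM. Activity is expressed relative to 100 μM OdDHL. EC50 taken from dose–response curves. Maximum activation has error ±10%.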

In assay [3] the target is T3, PhzR (Pseudomonas aeruginosa, UniProt Q9RMS5).
T3 sequence (Q9RMS5 whole entry): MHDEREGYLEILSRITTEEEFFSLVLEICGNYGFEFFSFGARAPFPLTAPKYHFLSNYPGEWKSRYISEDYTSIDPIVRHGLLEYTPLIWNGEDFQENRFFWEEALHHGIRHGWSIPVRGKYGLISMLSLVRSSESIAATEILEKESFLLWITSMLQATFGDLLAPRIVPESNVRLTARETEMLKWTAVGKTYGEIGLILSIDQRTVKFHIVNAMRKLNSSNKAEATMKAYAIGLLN
Put plainly: Agonist activity at Pseudomonas aeruginosa QscR expressed in Escherichia coli JLD271 harboring QscR expression plasmid pJN105Q and pPA1897-lacZ transcriptional fusion reporter pSC11-Q measured after 35 mins by Miller-type beta-galactosidase reporter gene assay. Put shortly:
as §2

Assay [4] has as its target T4, PhzR (Pseudomonas aeruginosa) (UniProt Q9RMS5).
T4 sequence (whole entry): T3 sequence (Q9RMS5 whole entry)
Kind of assay: Agonist activity at Pseudomonas aeruginosa QscR expressed in Escherichia coli JLD271 harboring QscR expression plasmid pJN105Q and pPA1897-lacZ transcriptional fusion reporter pSC11-Q measured after 35 mins by Miller-type beta-galactosidase reporter gene assay relative to OdDHL. The essentials:
as §1

Assay [5] concerns the target T3, PhzR. Kind of assay: (§3) Antagonist activity at Pseudomonas aeruginosa QscR expressed in Escherichia coli JLD271 harboring QscR expression plasmid pJN105Q and pPA1897-lacZ transcriptional fusion reporter pSC11-Q using ONPG as substrate assessed as inhibition of OdDHL-induced receptor activation after 4 hrs by Miller-type beta-galactosidase reporter gene assay.
For assay [6], the target named is T4, PhzR (Pseudomonas aeruginosa). The assay is described as §3. Conditions: concentration not given here.
Assay [7] addresses T1, Transcriptional activator protein LasR (Pseudomonas aeruginosa (strain ATCC 15692 / PAO1 / 1C / PRS 101 / LMG12228)). Kind of assay: (§4) Antagonist activity at Pseudomonas aeruginosa LasR expressed in Escherichia coli JLD271 harboring LasR expression plasmid pJN105L and lasI-lacZ transcriptional fusion reporter pSC11-L assessed as inhibition of OdDHL-induced receptor activation after 4 hrs by Miller-type beta-galactosidase reporter gene assay. Conditions: concentration not given here.

For assay [8], the target named is T2, Transcriptional activator protein LasR. Described as §4.

On to `CCCCCCCCCC(=O)CC(=O)N[C@H]1CCCC1=O`, for which the figures for the Activity in assay [1] and in assay [4] were 110% and 77%, respectively. The concentration giving a half-maximal response (EC50) in assay [2] amounted to 14.9 nM; at PhzR [3], 834 nM.

As to `CCCCCCCCCC(=O)CC(=O)N[C@H]1CCOC1`, the Activity was found to be 81% in assay [1] and 74% in assay [4]. Moreover, the figures for the half-maximal effective concentration (EC50) (in assay [2]; on PhzR [3]) were 906 nM and 815 nM, respectively.

`CCCCCCCCCC(=O)CC(=O)NC1CCCC1`: the figures for the Activity in assay [1] and in assay [4] were 88% and 100%, respectively. Further, the values for the EC50 (in assay [2]; on PhzR [3]) were 162 nM and 359 nM, respectively.

On to `CCCCCCCCCC(=O)CC(=O)NCC1CCCO1` (stereo not given), for which the results for the Activity in assay [1] and in assay [4] were 96% and 3.2%, respectively. The half-maximal inhibitory concentration (IC50) on PhzR [5] was > 250000 nM. In addition, in assay [6], the inhibition is 59%. In assay [2], this molecule yielded a 50% effective concentration (EC50) of 256 nM.

For the molecule `CCCCCCCCCC(=O)CC(=O)O[C@H]1CCOC1=O`, the Activity in assay [1] amounted to 27%; in assay [4], 37%. The IC50 (on PhzR [5]; in assay [8]) was > 250000 nM throughout. Also, the inhibition in assay [6] is 23%; in assay [7] it was 53%.

For `CCCCCCCCCC(=O)CC(=O)N[C@H]1CCSC1=O`, the Activity in assay [1] was 100%; in assay [4], 110%. Moreover, the concentration giving a half-maximal response (EC50) in assay [2] was 1.53 nM; at PhzR [3], 80.5 nM.

Regarding `CCCCCCCCCC(=O)CC(=O)N[C@H]1CCNC1=O`, the Activity in assay [1] was 110%; in assay [4], 56%. The EC50 came to 29.7 nM in assay [2] and 3320 nM on PhzR [3].

Consider `CCCCCCCCCCCS(=O)(=O)N[C@H]1CCOC1=O`, for which the values for the Activity in assay [1] and in assay [4] were 6.4% and 72%, respectively. Moreover, the concentration giving a half-maximal response (EC50) at PhzR [3] worked out at 1590 nM.

For `CCCCCCCCCC(=O)CC(=O)N[C@H]1CCO[C@@H]1O`, the Activity in assay [1] turned out to be 96%; in assay [4], 110%. Further, the concentration giving a half-maximal response (EC50) is 1880 nM in assay [2] and 3460 nM on PhzR [3].

With `CCCCCCCCCC(=O)CC(=O)N[C@@H]1CCOC1=O`, the Activity in assay [1] came to 99%; in assay [4], 110%.

In general, EC50 refers to the concentration at which the effect is half-maximal. Low readings indicate an effect from little substance, high ones a need for much substance. By IC50 is commonly meant the concentration that gives 50% inhibition. Broadly, the inhibition is the change of the read-out against control, counted positive when it falls.
